{"data": "Published values collected from several papers", "target": "Phosphorylase b kinase gamma catalytic chain, liver/testis isoform (PHKG2, Homo sapiens, UniProt P15735)", "Sequence (P15735 1-406, as in one of the studies)": "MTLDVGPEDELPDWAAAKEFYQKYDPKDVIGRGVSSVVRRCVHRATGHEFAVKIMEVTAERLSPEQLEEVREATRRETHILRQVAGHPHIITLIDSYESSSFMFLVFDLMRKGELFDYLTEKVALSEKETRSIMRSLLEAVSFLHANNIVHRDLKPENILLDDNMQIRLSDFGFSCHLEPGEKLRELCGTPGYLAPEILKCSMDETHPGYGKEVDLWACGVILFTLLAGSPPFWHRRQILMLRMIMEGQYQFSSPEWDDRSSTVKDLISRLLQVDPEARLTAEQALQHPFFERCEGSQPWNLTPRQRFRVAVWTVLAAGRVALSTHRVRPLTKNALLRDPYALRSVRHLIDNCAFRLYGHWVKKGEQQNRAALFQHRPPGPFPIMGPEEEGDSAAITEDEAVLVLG", "note": "Compare with care: the assays were run in different laboratories."}
{"SMILES": "CCS(=O)(=O)c1cc2cc(C[C@@](O)(CC(C)(C)c3ccc(F)cc3C(N)=O)C(F)(F)F)[nH]c2cn1", "assay": "cell-free assay, competition with immobilised ligand", "setting": "1 µM", "remaining binding [%]": 100}
{"SMILES": "C=CC(=O)N1CCC(C(=O)NCC(=O)N2CCN(c3nc(-c4cnc(N)nc4C(F)F)nc(N4CCOCC4)n3)CC2)CC1", "assay": "binding, competition with immobilised ligand", "setting": "1 µM", "remaining binding [%]": 89}
{"SMILES": "O=C(c1ccc(Nc2ncc(Cl)c(-c3cc4ccccc4s3)n2)cc1)N1CCC(N2CCCC2)CC1", "assay": "binding, competition with immobilised ligand", "setting": "1 µM", "remaining binding [%]": 74}
{"SMILES": "N#CC1(c2ccccn2)CCN(Cc2cc(C(=O)N3CCCC3)c(=O)n3ccccc23)CC1", "assay": "cell-free assay, competition with immobilised ligand", "setting": "1 µM", "remaining binding [%]": 85}
{"SMILES": "C[C@H]1CCN(c2nccc(-c3cnn4ncccc34)n2)C1", "assay": "binding", "setting": "1 µM", "remaining binding [%]": 79}
{"SMILES": "CNC(=O)[C@@H]1CC[C@@H](n2c(-c3ccc4cnccc4c3)nc3ccc(C(=O)NCc4cccc(C(N)=O)c4)cc32)C1", "assay": "binding, competition with immobilised ligand", "setting": "1 µM", "remaining binding [%]": 99}
{"SMILES": "N[C@H]1CCN(c2nccc(-c3cnn4ncccc34)n2)C1", "assay": "binding", "setting": "1 µM", "remaining binding [%]": 77}
{"SMILES": "Cc1cnc(Nc2ccc(C(=O)N3CCC(N4CCCC4)CC3)cc2)nc1-c1cc2ccccc2s1", "assay": "binding, competition with immobilised ligand", "setting": "1 µM", "remaining binding [%]": 51}
{"SMILES": "O=C(Nc1ccc(Oc2ccc(F)cc2)cc1)N1CCc2ncccc2[C@H]1c1ccc(F)cc1", "assay": "cell-free assay, competition with immobilised ligand", "setting": "1 µM", "remaining binding [%]": 100}
{"SMILES": "O=C(NCC1CCOCC1)c1n[nH]cc1NC(=O)c1c(F)cccc1F", "assay": "binding, competition with immobilised ligand", "setting": "1 µM", "remaining binding [%]": 96}
{"SMILES": "CN(C)C(=O)Cn1cc(-c2nc([C@@](C)(c3ccc(-c4cnc(N)nc4)cc3)C3CC3)no2)cn1", "assay": "cell-free assay, competition with immobilised ligand", "setting": "1 µM", "remaining binding [%]": 80}
{"SMILES": "O=C(NCCCN1CCOCC1)c1ccc(Nc2ncc(Cl)c(-c3ccc(Cl)s3)n2)cc1", "assay": "binding, competition with immobilised ligand", "setting": "1 µM", "remaining binding [%]": 60}
{"SMILES": "COc1ccnn2ncc(-c3ccnc(N(C)C)n3)c12", "assay": "binding", "setting": "1 µM", "remaining binding [%]": 82}
{"SMILES": "Nc1ncc2c(n1)-c1c([nH]c3ccc(C#CC4CC4)cc13)CCCC2", "assay": "binding, competition with immobilised ligand", "setting": "1 µM", "remaining binding [%]": 100}
{"SMILES": "CN(C)c1nccc(-c2cnn3ncccc23)n1", "assay": "binding", "setting": "1 µM", "remaining binding [%]": 86}
{"SMILES": "Cc1cc(-n2nc(Cc3cc(F)cc(C(F)(F)F)c3)nc2C)ccc1C(N)=O", "assay": "cell-free assay, competition with immobilised ligand", "setting": "1 µM", "remaining binding [%]": 100}
{"SMILES": "CN(C)c1ncc(F)c(-c2cnn3ncccc23)n1", "assay": "binding", "setting": "1 µM", "remaining binding [%]": 69}
{"SMILES": "CNC(=O)Nc1ccc2c(c1)[C@@]1(CC2)OC(=O)N(CC(=O)N(Cc2ccc(F)cc2)[C@@H](C)C(F)(F)F)C1=O", "assay": "cell-free assay, competition with immobilised ligand", "setting": "1 µM", "remaining binding [%]": 100}
{"SMILES": "FC(F)(F)Oc1cccc(-c2cnc3ccc(-c4ccncc4)nn23)c1", "assay": "cell-free assay, competition with immobilised ligand", "setting": "5 µM", "remaining binding [%]": 22}
{"SMILES": "F[C@@H]1CCN(c2nccc(-c3cnn4ncccc34)n2)C1", "assay": "binding", "setting": "1 µM", "remaining binding [%]": 100}
{"SMILES": "COc1cnc(Nc2cccc(S(N)(=O)=O)c2)nc1N1CCN(c2ccccc2)C(=O)C1", "assay": "binding, competition with immobilised ligand", "setting": "1 µM", "remaining binding [%]": 100}
